Compound activity deposited in PubChem by Broad Institute.
A selection: hits, their analogues and other compounds. The true share with any hit is near 2%.
E-sel inducer: E-selectin induction on HUVECs | P16581 | HUVEC E-selectin immunofluorescence imaging; normalized: neutral wells 0, TNF-alpha wells 100 | activation, % at 7.58 µM | 0.37% of 260,000 active | AID 686992;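 active means mean E-selectin-positive cell signal at least 10% of the positive control, reached in at least 60% of replicates, without over 20% cell loss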
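System: HUVEC, human umbilical vein endothelial cells; quantity: 3,000 cells/well; buffer or medium: EGM-2 medium, gelatin-coated wells; dosing: single-point compound dose; detection: immunofluorescence imaging; evaluation: % PE-positive cells; benchmarks: TNF-alpha, DMSO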
XiGFP reactiv: reactivates the inactive X chromosome in mouse fibroblasts; XiGFP mouse fibroblasts, % GFP-positive cells imaging, 3 d; cells co-treated with 5-aza-dC sensitizer; scaled so ellipticine positive control = 100%; 0.055% of 360,000 active; activation, % at 7.58 µM;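 active means mean normalized replicate activation at least 10% and every replicate at or above 10%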;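 further: 0% = median of on-plate neutral control wells and 100% = ellipticine 6 µM median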
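Schedule: 3 d treatment, 15 min room-temperature fixation; system: 68-5-11 XiGFP fibroblast line; buffer or medium: DMEM plus 5-aza-dC sensitizer; control set: ellipticine 6 µM positive control; compound: one concentration, pinned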
RAD52 anneal inh: RAD52 (human) annealing inhibition; P43351; recombinant RAD52 DNA annealing, FRET fluorescence; inhibition, % at 18.7 µM; 0.46% of 360,000 active; AID 651710;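 active means every replicate showing at least 50% inhibition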
Target sequence (P43351 whole entry, looked up): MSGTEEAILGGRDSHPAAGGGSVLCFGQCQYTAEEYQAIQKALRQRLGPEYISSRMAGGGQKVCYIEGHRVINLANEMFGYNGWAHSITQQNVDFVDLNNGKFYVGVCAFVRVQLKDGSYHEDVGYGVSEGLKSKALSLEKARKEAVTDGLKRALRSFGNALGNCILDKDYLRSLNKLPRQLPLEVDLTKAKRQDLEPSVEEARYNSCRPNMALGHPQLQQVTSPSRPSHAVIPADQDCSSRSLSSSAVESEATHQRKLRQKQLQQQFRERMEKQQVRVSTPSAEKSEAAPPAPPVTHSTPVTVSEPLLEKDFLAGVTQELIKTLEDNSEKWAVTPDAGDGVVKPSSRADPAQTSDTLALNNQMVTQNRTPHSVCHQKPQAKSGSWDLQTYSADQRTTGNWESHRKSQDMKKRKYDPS
rRNA inh HTS: inhibits bacterial ribosomal RNA function over humanized ribosomes; E. coli WT GFP vs humanized-ribosome RFP mutants, fluorescence, 24 h; active compounds read low; DMSO median 0, no signal -100; GFP signal change (wild-type ribosome), % (no concentration beside the values); 1.6% of 350,000 active; AID 720706;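 active means significant combined selectivity score with lowered wild-type GFP, culture density cut under 30%, mutant RFP and density less affected; inactive means any of these conditions unmet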
PglD inh: blocks C. jejuni PglD acetyltransferase activity; purified PglD enzyme, DTNB colorimetric CoA detection; inhibition, % at 12.5 µM; 0.098% of 360,000 active; in the data active means inhibition above about 16%, passing the limit was not always enough
RAD54 inh: inhibitors of human RAD54 branch migration; RAD54 Holliday junction branch migration, FAM/BHQ fluorescence; 0.14% of 360,000 active; Q92698; inhibition, % at 10.4 µM; AID 602329;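 active means mean normalized replicate activity at least 40 and at least half of replicates scoring 40 or more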;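 further: 0% = median of neutral control wells and 100% = median of positive control wells; inhibitors cause a drop in the FAM fluorescence signal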
Active calls of the source: *; . = no result given.

SMILES	E-sel inducer	XiGFP reactiv	RAD52 anneal inh	rRNA inh HTS	PglD inh	RAD54 inh
Cc1ccc(N(C(=O)Nc2ccccc2)C2=NCCC2)cc1	0	0	-15	-9	4	10
COc1ccc(-c2cnc(N)nc2-c2ccc(OC)cc2O)cc1	.	.	4	-28*	1	-5
C[C@H](CO)N1C[C@H](C)[C@H](CN(C)CC2CC2)Oc2ccc(NS(=O)(=O)c3ccc(F)cc3)cc2CC1=O	0	0	-9	0	-2	-2
CCN(c1ccccc1)S(=O)(=O)c1ccc(Cl)c(NC(=O)CSc2n[nH]c(N)n2)c1	-1	1	-8	-19*	.	.
COc1cccc(CN2C[C@@H]3N[C@H](C2)C3c2ccc(-c3ccncc3)cc2)c1 (stereo partly specified)	0	0	-8	1	.	.
CO[C@H]1CN(C)C(=O)c2cc(NC(=O)Nc3c(C)noc3C)ccc2OC[C@@H](C)N(C)C[C@@H]1C	0	0	5	1	2	-3
O=C(/C=C/c1ccc(O)cc1)c1ccc(NC2=C(N3CCCCC3)C(=O)c3ccccc3C2=O)cc1	.	.	-13	-37*	-1	-4
CCCC(=O)Nc1ccc2c(c1)OC[C@H](C)N(CCc1ccccc1)C[C@H](C)[C@H](OC)CN(C)C2=O	-1	0	.	3	.	.
O=[N+]([O-])/C=C\c1ccc(N2CCOCC2)cc1	.	0	-20	-19*	.	.
COc1ccccc1CCNC(=O)c1cc(COc2cccc(C(F)(F)F)c2)on1	.	0	-13	-34*	3	-10
COc1ccc(/C=C/C(=O)OCC(=O)N2c3ccccc3CC2C)cc1OC (stereo unspecified)	1	0	3	9	0	-1
O=C(CSc1nnc(-c2ccncc2)n1Cc1ccco1)c1ccc(Cl)cc1	.	.	-15	-20*	0	3
C/C(=N\Nc1nc2ccccc2[nH]1)c1ccc2c(c1)OCO2	.	0	-12	-64	8	22
CN1CCN(C(=O)C[C@H]2C[C@@H]3c4cc(NS(C)(=O)=O)ccc4O[C@@H]3[C@H](CO)O2)CC1	0	0	-4	4	1	3
COCCNC(=O)c1noc2c1CCc1cc(OC)ccc1-2	.	.	.	.	-7	-7
Cc1cccc(NC(=S)N2N=CCC2c2ccccc2)c1 (stereo unspecified)	.	.	-11	-23*	3	-3
Cn1c2ccccc2c2cc(/C=N/NC(=O)c3cc(O)cc(O)c3)ccc21	74*	0	-114	-13	4	4
CC(=O)NC[C@@H]1[C@H](c2ccccc2)[C@H](CO)N1C(=O)Cc1cccnc1	0	0	-1	3	0	-7
C/C=C/c1cccc(-c2nc(C(=O)NCCC)cc3c2[C@@H](CCO)N([S@](=O)C(C)(C)C)C3)c1	1	0	-25	-5	.	.
O=C(/C=C/Nc1ccc(Nc2ccccc2)cc1)c1cccs1	0	0	-13	-23*	.	.
C[C@@H]1CCCCO[C@@H](CN(C)S(C)(=O)=O)[C@H](C)CN([C@@H](C)CO)C(=O)c2cc(NC(=O)NC3CCCCC3)ccc2O1	0	0	-3	-2	1	-9
C[C@H]1CN([C@@H](C)CO)C(=O)Cc2cc(NC(=O)c3ccncc3)ccc2O[C@@H]1CN(C)C(=O)Nc1ccc(C(F)(F)F)cc1	-1	0	10	5	0	1
O=C(/C=C/Nc1ccccc1C(F)(F)F)c1ccco1	1	0	-15	-22*	0	-8
C[C@@H]1CN([C@@H](C)CO)C(=O)c2cccc(NS(C)(=O)=O)c2O[C@H]1CN(C)Cc1ccc(Oc2ccccc2)cc1	18	0	5	1	-1	2
O=C(COC(=O)c1ccc(-n2cnnn2)cc1)c1ccc(Br)cc1	27*	0	-16	4	-2	8
